# Paper PMC4059944 (Nature, 2014)
# Where “and” joins values, the source holds several entries; their conditions need not be identical. Equal values may be shown once.
# T1: Ctf4CTD (yeast Ctf4 amino acids 471 to 927) (S. cerevisiae, UniProt Q01454 471-927)
# T1 sequence: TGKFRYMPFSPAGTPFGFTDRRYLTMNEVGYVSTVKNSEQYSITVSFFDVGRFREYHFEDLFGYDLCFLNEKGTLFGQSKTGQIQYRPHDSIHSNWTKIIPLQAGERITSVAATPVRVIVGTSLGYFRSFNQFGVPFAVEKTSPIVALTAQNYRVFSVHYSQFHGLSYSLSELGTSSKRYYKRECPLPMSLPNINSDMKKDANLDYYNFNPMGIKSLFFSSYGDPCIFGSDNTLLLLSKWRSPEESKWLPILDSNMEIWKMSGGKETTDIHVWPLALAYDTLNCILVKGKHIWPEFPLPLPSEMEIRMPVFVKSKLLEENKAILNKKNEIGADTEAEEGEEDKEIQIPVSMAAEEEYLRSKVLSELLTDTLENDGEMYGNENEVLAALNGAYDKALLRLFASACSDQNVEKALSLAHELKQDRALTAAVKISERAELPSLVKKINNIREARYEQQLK
# T2: GINSPsf1ΔC (Strep III-tagged, for electron microscopy) (S. cerevisiae, UniProt Q12146 1-194; Q12488 1-164; P40359 1-213; Q03406 1-294)
# T2 sequence 1: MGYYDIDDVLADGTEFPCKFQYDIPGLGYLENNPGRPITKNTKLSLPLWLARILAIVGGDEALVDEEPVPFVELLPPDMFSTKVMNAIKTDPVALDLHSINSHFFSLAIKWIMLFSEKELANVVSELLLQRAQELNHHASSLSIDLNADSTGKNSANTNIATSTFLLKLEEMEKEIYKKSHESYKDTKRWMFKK
# T2 sequence 2: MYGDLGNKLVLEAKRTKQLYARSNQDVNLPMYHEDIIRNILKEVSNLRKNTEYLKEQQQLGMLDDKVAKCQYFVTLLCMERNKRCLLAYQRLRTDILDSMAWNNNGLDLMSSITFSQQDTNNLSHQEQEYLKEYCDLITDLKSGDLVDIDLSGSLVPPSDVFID
# T2 sequence 3: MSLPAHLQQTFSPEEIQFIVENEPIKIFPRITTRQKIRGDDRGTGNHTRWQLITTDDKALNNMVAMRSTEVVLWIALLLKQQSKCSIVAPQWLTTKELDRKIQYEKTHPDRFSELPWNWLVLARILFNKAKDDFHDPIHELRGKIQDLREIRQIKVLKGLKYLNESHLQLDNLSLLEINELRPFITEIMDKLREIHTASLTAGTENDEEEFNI
# T2 sequence 4: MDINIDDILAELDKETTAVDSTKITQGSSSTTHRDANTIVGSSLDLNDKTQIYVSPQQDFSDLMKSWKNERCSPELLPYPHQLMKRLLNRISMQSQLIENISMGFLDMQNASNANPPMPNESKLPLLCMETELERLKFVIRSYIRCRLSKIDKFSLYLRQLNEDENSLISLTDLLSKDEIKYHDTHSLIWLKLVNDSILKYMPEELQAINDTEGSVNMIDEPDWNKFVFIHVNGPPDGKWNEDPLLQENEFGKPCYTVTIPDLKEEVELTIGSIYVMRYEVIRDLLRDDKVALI
# B1: Ctf4 N-terminal deletion (Ctf4CTD, aa 461-927) (domain or fragment)
# chain: THSFPISLANTGKFRYMPFSPAGTPFGFTDRRYLTMNEVGYVSTVKNSEQYSITVSFFDVGRFREYHFEDLFGYDLCFLNEKGTLFGQSKTGQIQYRPHDSIHSNWTKIIPLQAGERITSVAATPVRVIVGTSLGYFRSFNQFGVPFAVEKTSPIVALTAQNYRVFSVHYSQFHGLSYSLSELGTSSKRYYKRECPLPMSLPNINSDMKKDANLDYYNFNPMGIKSLFFSSYGDPCIFGSDNTLLLLSKWRSPEESKWLPILDSNMEIWKMSGGKETTDIHVWPLALAYDTLNCILVKGKHIWPEFPLPLPSEMEIRMPVFVKSKLLEENKAILNKKNEIGADTEAEEGEEDKEIQIPVSMAAEEEYLRSKVLSELLTDTLENDGEMYGNENEVLAALNGAYDKALLRLFASACSDQNVEKALSLAHELKQDRALTAAVKISERAELPSLVKKINNIREARYEQQLK
# Tests used:
# Ctf4CTD [1] = test: Fluorescence polarization; type: binding, yeast (S. cerevisiae); details: fluorescence anisotropy, 25°C, 20 mM HEPES pH 7.2, 140 mM KCl, 5% (w/v) glycerol; 40 nM (Sld5) or 50 nM (Pol1) fluorescein-labeled peptide; mean of three independent experiments
# Ctf4CTD [2] = test: X-ray crystallography of Ctf4CTD crystals soaked with peptide; type: binding, yeast (S. cerevisiae); details: soaked 24 hours at 19 °C
# [3] = Multi-angle laser scattering; type: physicochemical, yeast (S. cerevisiae); details: size exclusion chromatography - MALS
# How it was run: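 Recombinant His-tagged full-length yeast Ctf4, expressed in E. coli BL21(DE3)-CodonPlus (1 mM IPTG, 37°C, 2 h), purified by Ni-NTA, Mono Q ion exchange and Superdex 200 gel filtration. About 100 μg loaded onto an HPLC size-exclusion column equilibrated in 150 mM NaCl, 20 mM Tris pH 8.0, 1 mM DTT. Eluate read by 8-angle light scattering and refractive index detectors.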
# CMG helicase = details: yeast cells; cited from earlier work
# [4] = biological target: T1, Ctf4CTD (yeast Ctf4 amino acids 471 to …); test: pull-down
# Ctf4CTD trimer = test: Single-particle electron microscopy of Ctf4CTD complexes; type: binding, yeast (S. cerevisiae)
# [5] = biological target: B1; test: negative-stain single-particle electron microscopy
# [6] = biological target: the molecule itself; test: negative-stain single-particle electron microscopy
# [7] = biological target: T2, GINSPsf1ΔC (Strep III-tagged, for …); test: negative-stain single-particle electron microscopy
# [8] = biological target: T1, Ctf4CTD (yeast Ctf4 amino acids 471 to …); test: native MS
molecule,measurement,setting,value
1- MDINIDDILAELDKETTAV -19 [Ctf4-binding sequence of Sld5],tighter association with Ctf4 compared to Pol1 (fold),Ctf4CTD [1],~ 5 fold
137-IDNFDDILGEFES-149 [Pol1 peptide],occupancy of binding sites in Ctf4CTD trimer crystal,Ctf4CTD [2]; open crystal form,occupies each of the two binding sites available in this crystal form
same,conformational change in helical domain of Ctf4CTD on binding,Ctf4CTD [2],does not induce an appreciable conformational change in the helical domain of Ctf4CTD
MDINIDDILAELDKETTAV [Sld5],mode of interaction with Ctf4,Ctf4CTD [2]; compared with Ctf4-binding motif of Pol1,near-identical mode of interaction
Ctf4: full-length yeast Ctf4 protein (protein) MVSVIDKLVFDFGGKTLVSLAPDNNTLCVANKNGLTKILKTNNPEEEPETLDSSKLVSSIKCYSNSHFLMTTMQGDALRYNIDSSQEELLARFALPLRDCCVIHSGKMAVFGGDDLELILLELDDETHKKHAIKIDEQVSQISYNSQMNILAVSMINGKVQIFSLTSTIPNKVHELNDYIVANSYDDTHRDKILSNMMDDIDKDNDNDLSETADPDENNVADPEFCAANRICTRVAWHPKGLHFALPCADDTVKIFSIKGYSLQKTLSTNLSSTKAHFIDLQFDPLRGTYIAAVDLNNKLTVWNWETSEIHYTREFKRKITNIAWKIQADSKTLDLVLGTWSGSIAIVQNLAESVVSNIPDQSVAESSTKHGLFVDSESDLENLEGNDDINKSDKLFSDITQEANAEDVFTQTHDGPSGLSEKRKYNFEDEEDFIDDDDGAGYISGKKPHNEHSYSRVHKTHSFPISLANTGKFRYMPFSPAGTPFGFTDRRYLTMNEVGYVSTVKNSEQYSITVSFFDVGRFREYHFEDLFGYDLCFLNEKGTLFGQSKTGQIQYRPHDSIHSNWTKIIPLQAGERITSVAATPVRVIVGTSLGYFRSFNQFGVPFAVEKTSPIVALTAQNYRVFSVHYSQFHGLSYSLSELGTSSKRYYKRECPLPMSLPNINSDMKKDANLDYYNFNPMGIKSLFFSSYGDPCIFGSDNTLLLLSKWRSPEESKWLPILDSNMEIWKMSGGKETTDIHVWPLALAYDTLNCILVKGKHIWPEFPLPLPSEMEIRMPVFVKSKLLEENKAILNKKNEIGADTEAEEGEEDKEIQIPVSMAAEEEYLRSKVLSELLTDTLENDGEMYGNENEVLAALNGAYDKALLRLFASACSDQNVEKALSLAHELKQDRALTAAVKISERAELPSLVKKINNIREARYEQQLK,oligomeric state in solution (MALS),[3],stable homotrimers in solution
same,oligomeric state in solution (MALS),[3]; listed as full-length Ctf4,stable trimer in solution
same,salt concentration resisted by association of Ctf4 with CMG,CMG helicase,≥ 700 mM
MDINIDDILAEADKETTAVD (domain or fragment) [GST-Sld5 (1-20) L12A],binding result,[4],binds
"Pol1NTD (Pol1-NTD-ProteinA: N-terminal region of Pol1, residues 1 to 351, fused to Protein A) (domain or fragment) MSSKSEKLEKLRKLQAARNGTSIDDYEGDESDGDRIYDEIDEKEYRARKRQELLHDDFVVDDDGVGYVDRGVEEDWREVDNSSSDEDTGNLASKDSKRKKNIKREKDHQITDMLRTQHSKSTLLAHAKKSQKKSIPIDNFDDILGEFESGEVEKPNILLPSKLRENLNSSPTSEFKSSIKRVNGNDESSHDAGISKKVKIDPDSSTDKYLEIESSPLKLQSRKLRYANDVQDLLDDVENSPVVATKRQNVLQDTLLANPPSAQSLADEEDDEDSDEDIILKRRTMRSVTTTRRVNIDSRSNPSTSPFVTAPGTPIGIKGLTPSKSLQSNTDVATLAVNVKKEDVVDPETDT",Ctf4CTD - GINS - Pol1NTD complexes observed,"Ctf4CTD trimer; reconstituted hetero-assemblies, Pol1 residues 1 to 351 fused to Protein A","varied stoichiometries, with partial or full occupancy of the Ctf4 trimer"
same,Ctf4CTD - Pol1NTD complex observed,"Ctf4CTD trimer; reference-free class averages, box size 448 Å",ring-shaped core linked to one mobile globular density
same,binding result,[5],binds
MDINIDDILAELDKETTAVD (domain or fragment) [GST-Sld5 (residues 1 to 20)],binding result,[4],binds
MDINIDAILAELDKETTAVD (domain or fragment) [GST-Sld5 (1-20) D7A],binding result,[4],binds
B1,stoichiometry N,[6],3
same,binding result,[7],binds
IDNFDDILGEFES [Pol1 peptide 137-IDNFDDILGEFES-149],stoichiometry N,[8],1 peptides per Ctf4CTD trimer and 2 peptides per Ctf4CTD trimer and 3 peptides per Ctf4CTD trimer
MDINIDDILAELDKETTAV [Sld5 peptide 1-MDINIDDILAELDKETTAV-19],stoichiometry N,[8],1 peptides per Ctf4CTD trimer and 2 peptides per Ctf4CTD trimer and 3 peptides per Ctf4CTD trimer
